Measured values published in ChEMBL document CHEMBL3853270, “Influence of Birch Bark Triterpenes on Keratinocytes and Fibroblasts from Diabetic and Nondiabetic Donors” (2016).
Active and inactive are the calls of the source. The rule behind the calls is not given here.

Legend:
Assay type in all cases: functional
Keratinocyte [1] = assay: Effect on pro-inflammatory related gene expression in diabetic adult human primary keratinocytes assessed as IL1B mRNA levels at 1.96 uM after 6 hrs by qPCR analysis
Keratinocyte [2] = assay: Effect on growth factor related gene expression in non-diabetic young human primary keratinocytes assessed as GDF15 mRNA levels at 1.96 uM after 6 hrs by qPCR analysis
Method in brief: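 Primary human keratinocytes (nondiabetic young or adult, diabetic adult donors) were exposed to compound for 6 h, with 0.1% DMSO as solvent control. Total RNA came from 400 000 cells per sample and was assayed on a Fluidigm Biomark high-throughput qPCR chip. Results are fold change vs solvent control, from 2−4 independent experiments on two donors per group, with SD. Groups were compared by one-way ANOVA with Bonferroni post-test.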

Fibroblast [3] = assay: Effect on chemokines related gene expression in non-diabetic young human primary fibroblasts assessed as CCL2 mRNA levels at 1.96 uM after 6 hrs by qPCR analysis
Fibroblast [4] = assay: Effect on pro-inflammatory related gene expression in non-diabetic young human primary fibroblasts assessed as PTGS2 mRNA levels at 1.96 uM after 6 hrs by qPCR analysis
Keratinocyte [5] = assay: Effect on ECM related gene expression in non-diabetic adult human primary keratinocytes assessed as FBN1 mRNA levels at 9.81 uM after 6 hrs by qPCR analysis
Method in brief: (§1)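 Primary keratinocytes from nondiabetic young and adult and diabetic adult donors; 400 000 cells per sample, 6 h exposure at 1.96 or 9.81 μM. RNA extracted and read on a high-throughput qPCR chip. Results are fold change versus 0.1% DMSO solvent control from 5−7 independent experiments over two donors per group, SD, one-way ANOVA with Bonferroni post-test.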

Keratinocyte [6] = assay: Effect on transcription factor related gene expression in diabetic adult human primary keratinocytes assessed as JUN mRNA levels at 9.81 uM after 6 hrs by qPCR analysis
Fibroblast [7] = assay: Effect on transcription factor related gene expression in non-diabetic young human primary fibroblasts assessed as JUN mRNA levels at 9.81 uM after 6 hrs by qPCR analysis
Keratinocyte [8] = assay: Effect on pro-inflammatory related gene expression in non-diabetic young human primary keratinocytes assessed as PTGS2 mRNA levels at 1.96 uM after 6 hrs by qPCR analysis
Keratinocyte [9] = assay: Effect on cellular connection related gene expression in diabetic adult human primary keratinocytes assessed as GJB2 mRNA levels at 1.96 uM after 6 hrs by qPCR analysis
Fibroblast [10] = assay: Effect on pro-inflammatory related gene expression in non-diabetic adult human primary fibroblasts assessed as PTGS2 mRNA levels at 9.81 uM after 6 hrs by qPCR analysis
[11] = Effect on wound healing activity in diabetic adult human primary keratinocytes assessed as upregulation of IL8 protein levels at 1.96 uM after 24 hrs by bead-based suspension array analysis; settings: Keratinocyte
Keratinocyte [12] = assay: Effect on MMP1 mRNA expression levels in non-diabetic adult human primary keratinocytes at 1.96 uM after 6 hrs by qPCR analysis; method in brief: as §1
Fibroblast [13] = assay: Effect on antiinflammatory related gene expression in non-diabetic young human primary fibroblasts assessed as NFKBIA mRNA levels at 1.96 uM after 6 hrs by qPCR analysis
Method in brief: (§2)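 Primary dermal fibroblasts from one nondiabetic young, one nondiabetic adult and one diabetic adult donor; 320 000 cells per sample, 6 h at 1.96 or 9.81 μM. RNA measured on a high-throughput qPCR chip. Fold change versus 0.1% DMSO control, four independent experiments, SD, one-way ANOVA with Bonferroni post-test.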

Fibroblast [14] = assay: Effect on antiinflammatory related gene expression in diabetic adult human primary fibroblasts assessed as SOCS3 mRNA levels at 9.81 uM after 6 hrs by qPCR analysis; method in brief: as §2
Keratinocyte [15] = assay: Effect on antiinflammatory related gene expression in diabetic adult human primary keratinocytes assessed as NFKBIA mRNA levels at 9.81 uM after 6 hrs by qPCR analysis; method in brief: as §1
Fibroblast [16] = assay: Effect on antioxidant related gene expression in non-diabetic young human primary fibroblasts assessed as SOD2 mRNA levels at 9.81 uM after 6 hrs by qPCR analysis
Keratinocyte [17] = assay: Effect on antioxidant related gene expression in diabetic adult human primary keratinocytes assessed as SOD2 mRNA levels at 1.96 uM after 6 hrs by qPCR analysis
Keratinocyte [18] = assay: Effect on chemokines related gene expression in non-diabetic adult human primary keratinocytes assessed as CXCL10 mRNA levels at 1.96 uM after 6 hrs by qPCR analysis
[19] = Effect on wound healing activity in diabetic adult human primary fibroblasts assessed as upregulation of soluble ICAM1 protein levels at 1.96 uM after 24 hrs by bead-based suspension array analysis; settings: Fibroblast
Fibroblast [20] = assay: Effect on chemokines related gene expression in diabetic adult human primary fibroblasts assessed as WDR26 mRNA levels at 1.96 uM after 6 hrs by qPCR analysis
Keratinocyte [21] = assay: Effect on pro-inflammatory related gene expression in non-diabetic adult human primary keratinocytes assessed as IL1B mRNA levels at 1.96 uM after 6 hrs by qPCR analysis
[22] = Effect on wound healing activity in diabetic adult human primary keratinocytes assessed as upregulation of soluble E-selectin protein levels at 1.96 uM after 24 hrs by bead-based suspension array analysis; settings: Keratinocyte
Fibroblast [23] = assay: Effect on MMP1 mRNA expression levels in non-diabetic adult human primary fibroblasts at 1.96 uM after 6 hrs by qPCR analysis; method in brief: as §2
Fibroblast [24] = assay: Effect on growth factors related gene expression in non-diabetic young human primary fibroblasts assessed as FGF2 mRNA levels at 1.96 uM after 6 hrs by qPCR analysis
Method in brief: (§3)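 Primary human dermal fibroblasts (young or adult nondiabetic, adult diabetic donor) were treated for 6 h against a 0.1% DMSO solvent control. RNA from 320 000 cells per sample was measured by Fluidigm Biomark high-throughput qPCR. Values are fold change relative to solvent control, from four independent experiments, with SD. One-way ANOVA with Bonferroni post-test was applied.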

Fibroblast [25] = assay: Effect on growth factors related gene expression in diabetic adult human primary fibroblasts assessed as FGF2 mRNA levels at 9.81 uM after 6 hrs by qPCR analysis; method in brief: as §3
Fibroblast [26] = assay: Effect on adhesion molecules related gene expression in diabetic adult human primary fibroblasts assessed as VCAM1 mRNA levels at 1.96 uM after 6 hrs by qPCR analysis
Method in brief: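 Dermal fibroblasts from nondiabetic adult and diabetic adult donors, exposed for 6 h at 1.96 or 9.81 μM. ICAM-1 and VCAM-1 mRNA measured by standard qRT-PCR, n = 3. Fold change versus 0.1% DMSO control, SD, one-way ANOVA with Bonferroni post-test.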

Fibroblast [27] = assay: Effect on pro-inflammatory related gene expression in non-diabetic young human primary fibroblasts assessed as IL6 mRNA levels at 1.96 uM after 6 hrs by qPCR analysis
Keratinocyte [28] = assay: Effect on antioxidant related gene expression in non-diabetic young human primary keratinocytes assessed as SOD2 mRNA levels at 9.81 uM after 6 hrs by qPCR analysis
Fibroblast [29] = assay: Effect on pro-inflammatory related gene expression in non-diabetic adult human primary fibroblasts assessed as IL6 mRNA levels at 1.96 uM after 6 hrs by qPCR analysis

Compound: C=C(C)[C@@H]1CC[C@]2(CO)CC[C@]3(C)[C@H](CC[C@@H]4[C@@]5(C)CC[C@H](O)C(C)(C)[C@@H]5CC[C@]43C)[C@@H]12 [BETULIN]
- fold change (FC) (Keratinocyte [1]): 0.8
- fold change (FC) (Keratinocyte [2]): 1
- fold change (FC) (Fibroblast [3]): 4.3
- fold change (FC) (Fibroblast [4]): 10.9
- fold change (FC) (Keratinocyte [5]): 0.7
- fold change (FC) (Keratinocyte [6]): 1.7
- fold change (FC) (Fibroblast [7]): 1.6
- fold change (FC) (Keratinocyte [8]): 1.4
- fold change (FC) (Keratinocyte [9]): 0.9
- fold change (FC) (Fibroblast [10]): 179
- Activity [11]: Active
- fold change (FC) (Keratinocyte [12]): 1
- fold change (FC) (Fibroblast [13]): 2.9
- fold change (FC) (Fibroblast [14]): 1.4
- fold change (FC) (Keratinocyte [15]): 2
- fold change (FC) (Fibroblast [16]): 2.2
- fold change (FC) (Keratinocyte [17]): 1.1
- fold change (FC) (Keratinocyte [18]): 2.9
- Activity [19]: Active
- fold change (FC) (Fibroblast [20]): 1.2
- fold change (FC) (Keratinocyte [21]): 0.8
- Activity [22]: Active
- fold change (FC) (Fibroblast [23]): 2.1
- fold change (FC) (Fibroblast [24]): 1.7
- fold change (FC) (Fibroblast [25]): 1.6
- fold change (FC) (Fibroblast [26]): 3.3
- fold change (FC) (Fibroblast [27]): 45
- fold change (FC) (Keratinocyte [28]): 1.4
- fold change (FC) (Fibroblast [29]): 278
